OX1R antag-1: antagonists of human orexin 1 receptor (OX1R). 330,000 compounds, 1.8% hits. inhibition, % at 6.6 µM. AID 485270. OX1R-expressing cells, FRET antagonist read-out; in the data active = inhibition mostly above about 38%, no sharp cut-off; inactive = mostly below about 40%;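 note: 0% = agonist challenge alone and 100% = reference antagonist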
CHO parental Ca: signal in parental CHO cells, OX1R antagonist counter-screen | parental CHO-K1, ATP-induced calcium, Fluo-8 fluorescence | AID 463079 | inhibition, % at 5.6 µM | 330,000 compounds, 0.63% hits;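 active = inhibition above that plate's mean sample inhibition plus 3 SD, cut at about 26% in these data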;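 note: 0% = ATP-challenged DMSO wells and 100% = DMSO wells without ATP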
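material = parental CHO cells | also added = ATP as calcium-mobilizing challenge | dosing = single point at 5.6 µM | detection = intracellular calcium via Fluo-8 no-wash fluorescent dye | read-out = % inhibition | benchmarks = low control ATP plus DMSO, high control DMSO only | repeats = one well per compound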
OX1R antag-2: human HCRTR1 antagonism; CHO/OX1R cells, Fluo-8 calcium fluorescence, orexin A; 330,000 compounds, 0.43% hits; AID 434989; inhibition, % at 5 µM;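 active = inhibition above its plate's threshold, mean inhibition of all tested compounds on the plate plus 3 SD, cut at about 37% in these data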;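 note: 0% = orexin A challenge wells and 100% = SB-334867-A antagonist wells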
TAAR1 agonist: human TAAR1 agonism; 360,000 compounds, 0.99% hits; CHO RD-HGA16 TAAR1, Fluo-8 calcium fluorescence; vehicle wells 0%, saturating PEA agonist 100%; activation, % at 3 µM;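 active = activation above the mean activation of all test compounds in the run plus 3 SD, cut at about 38% in these data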
Target sequence (Q96RJ0 whole entry, looked up): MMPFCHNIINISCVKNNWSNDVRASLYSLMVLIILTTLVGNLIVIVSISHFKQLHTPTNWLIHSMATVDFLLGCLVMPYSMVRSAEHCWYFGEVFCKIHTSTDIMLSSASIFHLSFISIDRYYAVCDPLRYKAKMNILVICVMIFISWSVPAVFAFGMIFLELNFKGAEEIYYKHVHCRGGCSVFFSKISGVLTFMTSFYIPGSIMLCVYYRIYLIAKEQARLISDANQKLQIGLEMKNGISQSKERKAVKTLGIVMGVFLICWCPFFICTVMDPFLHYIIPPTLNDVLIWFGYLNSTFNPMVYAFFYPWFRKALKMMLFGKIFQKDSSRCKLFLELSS
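Test system: RD-HGA16 (CHO) cells co-expressing Gα16 and hTAAR1 / Benchmarks: DMSO vehicle as 0%, PEA at EC100 as 100% / Repeats: no replicates (n 1) / Measure: % activation from peak over basal fluorescence ratio, DMSO-to-PEA scaled / Timing: 17-24 h plating, Fluo-8 75 min 37 °C, 30 min RT / Technique: kinetic Fluo-8 calcium fluorescence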
TAAR1 antag: antagonists of human TAAR1; Q96RJ0; CHO RD-HGA16 TAAR1, Fluo-8 calcium fluorescence, antagonist; inhibition, % at 3 µM; 360,000 compounds, 1.5% hits; AID 624466;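 active = inhibition above a per-plate cutoff, the mean inhibition of test compounds on that plate plus 3 SD, cut at about 49% in these data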;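 note: 0% = DMSO plus EC80 beta-PEA response and 100% = DMSO alone without agonist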
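System: CHO RD-HGA16 cells bearing hTAAR1. Reagent: EC80 β-phenethylamine stimulus. Schedule: seeding 17-24 h prior, 75-min 37 °C, 30-min RT dye loading. Signal: Fluo-8 intracellular calcium dye fluorescence, real-time kinetic reads. Read-out: % inhibition from peak post-agonist over basal fluorescence ratio. Benchmarks: vehicle wells and EC80 agonist wells. Replicates: n of 1.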
TAAR1 ag conf: confirmation of human TAAR1 agonists; CHO RD-HGA16 TAAR1, Fluo-8 calcium fluorescence; scaled: DMSO 0%, maximal phenethylamine 100%; activation, % at 3 µM; AID 651783; shares compounds with TAAR1 agonist; 2,400 compounds, 82% hits;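 active = activation above a cutoff set at the run's mean compound activation plus 3 SD, cut at about 39% in these data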
Ga16 nonsel ag: nonselective agonism, TAAR1 counter-screen | shares compounds with TAAR1 agonist | CHO-Ga16 parental, Fluo-8 calcium fluorescence; normalized to maximal ATP response, DMSO zero | activation, % at 3 µM | 2,400 compounds, 50% hits;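 active = activation above the run cutoff, the mean activation over all tested wells plus 3 SD, cut at about 12% in these data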;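 note: 0% = DMSO wells and 100% = maximal ATP response on the peak over basal ratio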
TAAR1 desensitize: counter-screen for human TAAR1 agonists: agonists that desensitize TAAR1; inhibition, % at 3 µM; 2,400 compounds, 46% hits; CHO RD-HGA16 hTAAR1, Fluo-8 calcium, beta-PEA response inhibition; shares compounds with TAAR1 agonist;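 active = inhibition above the run cutoff, the mean inhibition of all test compounds plus 3 SD, cut at about 49% in these data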;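 note: beta-PEA stimulus applied at its EC80; loss of beta-PEA calcium signal after compound pretreatment read as receptor desensitization; 0% = DMSO with beta-PEA at EC80 and 100% = DMSO alone without agonist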
Ga16 nonsel ant: nonselective Ga16 antagonist in TAAR1 agonist counter-screen | shares compounds with TAAR1 agonist | CHO-Ga16 ATP-induced calcium, Fluo-8 fluorescence | inhibition, % at 3 µM | 2,400 compounds, 39% hits | AID 651952;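 active = inhibition above the plate's mean compound inhibition plus 3 SD, computed per plate, cut at about 22% in these data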;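 note: 0% = EC80 ATP with DMSO and 100% = DMSO wells without ATP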
Numbers without * were called inactive; nt = not tested or not shown. An excerpt weighted towards active compounds, which were near 3.9% of everything screened.

SMILES	OX1R antag-1	CHO parental Ca	OX1R antag-2	TAAR1 agonist	TAAR1 antag	TAAR1 ag conf	Ga16 nonsel ag	TAAR1 desensitize	Ga16 nonsel ant
Cc1[nH]c2ccccc2c1C(=O)CN1C(=O)NC(C)(c2ccc(Cl)cc2Cl)C1=O (stereo unspecified)	13	23	34	70*	55*	75*	39*	64*	48*
O=C(CNC(=O)c1ccc(Br)o1)NCc1ccccc1Cl	nt	nt	nt	1	-12	nt	nt	nt	nt
Cc1cccc(C(=O)NC(=S)NNC(=O)Cc2ccccc2)c1	11	11	1	119*	64*	121*	89*	74*	45*
COc1ccc(CCn2c(C)cc(C(=O)COC(=O)c3ccc(NC(=O)CC#N)cc3)c2C)cc1	6	-1	4	nt	nt	nt	nt	nt	nt
CC(C)(C)c1ccc(C(=O)Nc2cccc([N+](=O)[O-])c2)cc1	33	-3	-3	4	26	nt	nt	nt	nt
Cn1c2ccccc2c(=O)c2ccc(NCCc3cccs3)cc21	40	-3	6	49*	63*	55*	5	51*	32*
Cc1cccc(C)c1NC(=O)CN(C)C(=O)C1CCN(c2ncnc3sc(C)c(C)c23)CC1	11	-31	-29	5	2	nt	nt	nt	nt
O=c1[nH]ncc2c3ccccc3n(Cc3cccc(Cl)c3)c12	28	-17	-6	54*	27	4	2	11	10
CCOC(=O)[C@]12CCCC=C1N(CCC1=CCCCC1)C(=O)[C@H](CC(=O)NCc1ccccc1)C2	nt	nt	nt	4	8	nt	nt	nt	nt
CCc1nc2c(OCCn3cccc3)cccn2c1N(C)C(=O)c1ccco1	nt	nt	nt	0	-6	nt	nt	nt	nt
Cc1cccc(-n2ncc3c2CCCC3NC(=O)C2(C(N)=O)CC2)c1C (stereo unspecified)	10	21	12	4	-19	nt	nt	nt	nt
CCOC(=O)c1cnn(-c2nc(SC)nc3sc4c(c23)CCCC4)c1N	12	-3	26	85*	84*	13	15*	31	40*
COC(=O)c1cc2c(c3c4cc(C)ccc4n(S(=O)(=O)c4ccc(C)cc4)c13)C(=O)N(Cc1ccccc1OC)C2	nt	nt	nt	-1	-27	nt	nt	nt	nt
O=C(NN1C(=O)C2C(c3ccccc3)C=CC(c3ccccc3)C2C1=O)c1ccccc1 (stereo unspecified)	22	-1	1	70*	68*	13	13*	37	29*
NC(Cc1ccc(C(F)(F)F)cc1)c1csc(Nc2nncc3ccccc23)n1 (stereo unspecified)	nt	nt	nt	55*	36	140*	58*	106*	69*
Cc1ccccc1C(=O)N(C)[C@H]1C[C@H]2c3[nH]c4c(-c5ccccc5)cccc4c3CCN2C(=O)[C@H]1[C@H](C)O	nt	nt	nt	6	-2	nt	nt	nt	nt
COc1cccc(CNC(=O)[C@H]2CCCN2C(=O)[C@H]2CCCN2C(=O)N2CCCCC2)c1	nt	nt	nt	1	-2	nt	nt	nt	nt
CCOc1ccc(CNS(=O)(=O)c2cc(-c3cc(C)no3)ccc2OC)cc1OC	30	0	1	13	-25	nt	nt	nt	nt
O=c1cc(C=NNc2ccccc2)[nH]c(=O)[nH]1	nt	nt	nt	nt	nt	nt	3	nt	11
CC(=O)Nc1ccc2c(c1)Cc1cc(N3C(=O)C=CC3=O)ccc1-2	nt	nt	nt	59*	52*	34	29*	48	54*
O=[N+]([O-])c1ccn(-c2nc(-c3ccccc3)cc(C(F)(F)F)n2)n1	14	-21	-21	50*	-6	4	1	4	2
BrC(=C\c1ccccc1)/C=N/Nc1ccc2nncn2n1	18	-5	1	67*	8	44*	37*	23	13

Screens deposited in PubChem BioAssay by The Scripps Research Institute Molecular Screening Center.
